Source: article PMC6644362 (ACS Omega, 2018)
Several values for one entry are separate records, joined by “and”; a condition that tells them apart may be missing. Equal values may be shown once.

Key:
recombinant human TK2 [1] = target: T1, recombinant human TK2 (Homo sapiens, UniProt O00142); assay: Isothermal titration calorimetry; assay type: binding
T1 sequence (O00142 56-265 limits assumed): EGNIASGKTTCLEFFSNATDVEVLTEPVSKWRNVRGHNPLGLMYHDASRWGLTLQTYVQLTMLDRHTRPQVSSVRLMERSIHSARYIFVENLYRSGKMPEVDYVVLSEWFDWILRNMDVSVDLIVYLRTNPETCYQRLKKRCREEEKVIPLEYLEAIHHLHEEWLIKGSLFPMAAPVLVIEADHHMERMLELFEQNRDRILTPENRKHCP
Procedure, shortened: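 Calorimetry at 25 °C used 40 μM TK2 (dTTP-bound or dTTP-free) dialysed into 10 mM Tris/HCl pH 7.9, 1 mM MgCl2. Ligands were in dialysis buffer at 1–3 mM syringe concentration, also ATPγS into enzyme–dT/dC complexes. There was one 2 μL control injection, then 24 × 8 μL injections at 500 s intervals. Blanks were ligand into buffer and buffer into enzyme. Best-fit model per ligand; Kd = 1/KB.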

[2] = target: human recombinant dC kinase (dCK) (Homo sapiens, UniProt P27707); assay: ITC titration of ATPγS to dCK in the presence and absence of dC; assay type: binding
recombinant human TK2 [3] = target: T1, recombinant human TK2; assay: Intrinsic tryptophan fluorescence; assay type: binding; conditions: for Kd / ΔFmax: mean ± SD; for fa (fractional accessibility) / Ka (quenching constant of the accessible fraction): modified Stern–Volmer equation; for fractional initial accessible fluorescence: summary of Table 2, dTTP-bound or dTTP-free TK2; for quenching of the fluorescence emission on addition of ligand: titrated to dTTP-bound or dTTP-free TK2, 0.5–4000 μM
TK2 = conditions: feedback inhibition, enzyme kinetic experiments; cited from earlier work
[4] = titrated to E–dC complex, 25 °C
[5] = titrated to E–dT complex, 25 °C
[6] = Kd (equilibrium binding constant), dTTP-bound TK2, one-site specific binding model
[7] = dTTP-bound TK2, 2 μM TK2, 21 °C
[8] = dTTP-bound TK2, one-site specific binding model
[9] = read-out: Kd (equilibrium binding constant), dTTP-bound TK2, one-site specific binding model
[10] = Kd (equilibrium binding constant), dTTP-free TK2, one-site specific binding model
[11] = dTTP-free TK2, one-site specific binding model

Chain of human recombinant dC kinase (dCK) (P27707 whole entry): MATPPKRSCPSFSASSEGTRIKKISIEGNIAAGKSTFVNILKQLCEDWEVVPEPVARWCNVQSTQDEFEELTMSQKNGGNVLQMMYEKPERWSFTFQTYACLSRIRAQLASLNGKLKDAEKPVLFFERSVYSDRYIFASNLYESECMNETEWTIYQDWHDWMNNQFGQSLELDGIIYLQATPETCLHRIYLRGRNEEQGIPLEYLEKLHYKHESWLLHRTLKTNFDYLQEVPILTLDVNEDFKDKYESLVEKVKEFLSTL

In the case of `Nc1ncnc2c1ncn2[C@@H]1O[C@H](CO[P@](=O)(O)O[P@](=O)(O)O[P@@](=O)(O)S)[C@@H](O)[C@H]1O` [ATPγS, adenosine 5′-(gamma-thio) triphosphate], the Kd (recombinant human TK2 [1]; Kd (dissociation constant), titrated to E–dC complex, 25 °C) is reported as 20 µM, the Kd (recombinant human TK2 [1]; Kd (dissociation constant), titrated to E–dT complex, 25 °C) is reported as 0.93 µM and the “ΔG (Gibbs free energy)” value (recombinant human TK2 [1]; [4]) is reported as “–0.18 ± 0.01 kcal/mol”. For the same compound, the “ΔH (enthalpy changes)” value (recombinant human TK2 [1]; [4]) was “–7.5 ± 0.5 kcal/mol”, the “ΔS (entropy changes)” value (recombinant human TK2 [1]; [4]) was “–24.9 cal/mol/deg” and the binding constant (recombinant human TK2 [1]; titrated to E–dT complex) was 1.1 × 10^6 M^–1. The “ΔG (Gibbs free energy)” value (recombinant human TK2 [1]; [5]) was “–8.2 ± 0.1 kcal/mol”, the “ΔH (enthalpy changes)” value (recombinant human TK2 [1]; [5]) was “–19.4 ± 0.8 kcal/mol” and the “ΔS (entropy changes)” value (recombinant human TK2 [1]; [5]) was “–37.6 cal/mol/deg”. The “ITC heat response / specific interaction” value (recombinant human TK2 [1]; titrated with either dTTP-bound or dTTP-free TK2) was “no heat response”, the “binding to dCK alone (ITC)” value ([2]; absence of dC) was “does not bind” and the “binding to the dCK–dC complex (ITC)” value ([2]; presence of dC) was “bind”.
For `Cc1cn([C@H]2C[C@H](N=[N+]=[N-])[C@@H](CO)O2)c(=O)[nH]c1=O` [AZT, 3′-Azido-2′,3′-dideoxythymidine], the Kd (recombinant human TK2 [3]; [6]) was 6.94 ± 2.78 µM, the “fa (fractional accessibility)” value (recombinant human TK2 [3]; [7]) was 0.38 ± 0.04 and the ΔFmax (recombinant human TK2 [3]; [8]) was 12.77 ± 1.34. The “fractional initial accessible fluorescence” value (recombinant human TK2 [3]) was 20–40% and the “quenching of the fluorescence emission on addition of ligand” value (shortened to “quenching of the fluorescence emission”) (recombinant human TK2 [3]) was “caused quenching”.
In the case of `Cc1cn([C@H]2C[C@H](F)[C@@H](CO)O2)c(=O)[nH]c1=O` [FLT, 3′-fluoro-2′,3′-dideoxythymidine], the “Ka (quenching constant of the accessible fraction)” value (recombinant human TK2 [3]; [7]) is reported as 0.14 ± 0.02 μM^–1, the “fa (fractional accessibility)” value (recombinant human TK2 [3]; [7]) is reported as 0.24 ± 0.04 and the ΔFmax (recombinant human TK2 [3]; [8]) is reported as 17.81 ± 0.99. The Kd (recombinant human TK2 [3]; [9]) was 6.17 ± 1.35 µM, the “fractional initial accessible fluorescence” value (recombinant human TK2 [3]) was 20–40% and the “quenching of the fluorescence emission” value (recombinant human TK2 [3]) was “caused quenching”.
With `Nc1ccn([C@H]2C[C@H](O)[C@@H](CO)O2)c(=O)n1` [dC, deoxycytidine] the “ΔH (enthalpy changes)” value (recombinant human TK2 [1]; dTTP-bound enzyme, 25 °C) was “–23.4 ± 0.7 kcal/mol”, the “ΔS (entropy changes)” value (recombinant human TK2 [1]; dTTP-bound enzyme, 25 °C) was “–7.9 cal/mol/deg” and the Kd (recombinant human TK2 [3]; [6]) was 3.35 ± 0.81 µM. The Kd (recombinant human TK2 [3]; [10]) was 5.64 ± 1.2 µM, the “fa (fractional accessibility)” value (recombinant human TK2 [3]; [7]) was 0.29 ± 0.05 and the ΔFmax (recombinant human TK2 [3]; [8]) was 19.86 ± 0.94. The “fa (fractional accessibility)” value (recombinant human TK2 [3]; dTTP-free TK2, 21 °C) was 0.40 ± 0.10, the ΔFmax (recombinant human TK2 [3]; [11]) was 67.5 ± 2.9 and the “fractional initial accessible fluorescence” value (recombinant human TK2 [3]) was 20–40%. For the same compound, the “quenching of the fluorescence emission” value (recombinant human TK2 [3]) was “caused quenching”.
In the case of `Nc1ccn([C@H]2C[C@H](O)[C@@H](COP(=O)(O)O)O2)c(=O)n1` [dCMP, deoxycytidine monophosphate], the “Ka (quenching constant of the accessible fraction)” value (recombinant human TK2 [3]; [7]) is reported as 0.42 ± 0.03 μM^–1, the “fa (fractional accessibility)” value (recombinant human TK2 [3]; [7]) is reported as 0.21 ± 0.02 and the ΔFmax (recombinant human TK2 [3]; [8]) is reported as 19.74 ± 1.18. The Kd (recombinant human TK2 [3]; [9]) was 4.42 ± 0.99 µM, the “fractional initial accessible fluorescence” value (recombinant human TK2 [3]) was 20–40% and the “quenching of the fluorescence emission” value (recombinant human TK2 [3]) was “caused quenching”.
In the case of `Nc1ccn([C@H]2C[C@H](O)[C@@H](COP(=O)(O)OP(=O)(O)OP(=O)(O)O)O2)c(=O)n1` [dCTP, deoxycytidine triphosphate], the “ITC heat changes in the isothermogram” value (recombinant human TK2 [1]; dTTP-free enzyme) is reported as “no heat changes”.
With `Cc1cn([C@H]2C[C@H](O)[C@@H](CO)O2)c(=O)[nH]c1=O` [dT, thymidine] the “binding constant, times higher than that of dC” value (recombinant human TK2 [1]; ITC) was 5 times, the “binding constant, times higher than that of dTTP” value (recombinant human TK2 [1]; ITC) was 65 times and the “binding affinity, times higher than that of dC” value (recombinant human TK2 [1]; ITC, dTTP-bound enzyme) was 3 times. For the same compound, the Kd (recombinant human TK2 [1]; Kd1 (high affinity), dTTP-bound enzyme, two-site binding model) was 0.55 µM, the “ΔG (Gibbs free energy)” value (recombinant human TK2 [1]; dTTP-bound enzyme, 25 °C) was “–7.1 ± 0.2 kcal/mol” and the “ΔH (enthalpy changes)” value (recombinant human TK2 [1]; dTTP-bound enzyme, 25 °C) was “–72.7 ± 0.2 kcal/mol”. The “ΔS (entropy changes)” value (recombinant human TK2 [1]; dTTP-bound enzyme, 25 °C) was “–220 cal/mol/deg”, the Kd (recombinant human TK2 [1]; read-out: Kd2 (lower affinity), dTTP-bound enzyme, two-site binding model) was 6.13 µM and the Kd (recombinant human TK2 [3]; [6]) was 3.26 ± 1.01 µM. For the same compound, the Kd (recombinant human TK2 [3]; [10]) was 13.3 ± 1.2 µM, the “Ka (quenching constant of the accessible fraction)” value (recombinant human TK2 [3]; [7]) was 0.16 μM^–1 and the “fa (fractional accessibility)” value (recombinant human TK2 [3]; [7]) was 0.25 ± 0.01. For the same compound, the “fa, fraction of the initial fluorescence accessible” value (recombinant human TK2 [3]; dTTP-bound TK2, modified Stern–Volmer equation) was 25%, the ΔFmax (recombinant human TK2 [3]; [8]) was 21.95 ± 1.25 and the “fa (fractional accessibility)” value (recombinant human TK2 [3]; dTTP-free TK2, 21 °C) was 0.17 ± 0.02. The ΔFmax (recombinant human TK2 [3]; [11]) was 69.7 ± 3.1 and the “quenching of the fluorescence emission” value (recombinant human TK2 [3]) was “caused quenching”.
In the case of `Cc1cn([C@H]2C[C@H](O)[C@@H](COP(=O)(O)O)O2)c(=O)[nH]c1=O` [dTMP, deoxythymidine monophosphate], the “Ka (quenching constant of the accessible fraction)” value (recombinant human TK2 [3]; [7]) is reported as 0.79 ± 0.04 μM^–1, the “fa (fractional accessibility)” value (recombinant human TK2 [3]; [7]) is reported as 0.21 ± 0.02 and the ΔFmax (recombinant human TK2 [3]; [8]) is reported as 16.74 ± 0.53. For the same compound, the Kd (recombinant human TK2 [3]; [9]) was 1.53 ± 0.28 µM, the “fractional initial accessible fluorescence” value (recombinant human TK2 [3]) was 20–40% and the “quenching of the fluorescence emission” value (recombinant human TK2 [3]) was “caused quenching”.
With `Cc1cn([C@H]2C[C@H](O)[C@@H](CO[P@](=O)(O)O[P@@](=O)(O)OP(=O)(O)O)O2)c(=O)[nH]c1=O` [dTTP, deoxythymidine triphosphate] the Kd (recombinant human TK2 [1]; Kd (dissociation constant), dTTP-free enzyme, 25 °C, Kd = 1/KB) was 36 µM and 35.7 µM, the binding constant (recombinant human TK2 [1]; dTTP-free TK2) was 2.8 × 10^4 M^–1 and the “ΔG (Gibbs free energy)” value (recombinant human TK2 [1]; dTTP-free enzyme, 25 °C) was “–6.0 ± 0.1 kcal/mol”. The “ΔH (enthalpy changes)” value (recombinant human TK2 [1]; dTTP-free enzyme, 25 °C) was 237.2 ± 0.2 kcal/mol, the “ΔS (entropy changes)” value (recombinant human TK2 [1]; dTTP-free enzyme, 25 °C) was 816 cal/mol/deg and the Kd (recombinant human TK2 [3]; [10]) was 3.64 ± 1.02 µM. The “fa (fractional accessibility)” value (recombinant human TK2 [3]; dTTP-free TK2, 21 °C) was 0.22 ± 0.01, the ΔFmax (recombinant human TK2 [3]; [11]) was 57.6 ± 2.9 and the “fractional initial accessible fluorescence” value (recombinant human TK2 [3]) was 20–40%. The “quenching of the fluorescence emission” value (recombinant human TK2 [3]) was “caused quenching” and the Ki (TK2) was 2.5 µM and ~2.5 µM.
